This is an account of results in ChEMBL document CHEMBL5385940 (J Nat Prod, 2024).

Each structure is given as a SMILES string. Activity calls are given as the source filed them. The rule behind the calls is not given here. Some results are limits rather than exact numbers.

Data set [1] concerns 3T3-L1. Briefly: Anti-adipogenic activity in mouse 3T3-L1 preadipocytes assessed as inhibition of lipid accumulation incubated for 6 days by Nile Red staining based fluorescence microscopic analysis. The data set is classed as functional, cell-based. The following applies: time 6.0 day.
The nature of data set [2]: Cytotoxicity against mouse 3T3-L1 cells assessed as cell viability at 5 uM incubated for 48 hrs by CCK-8 assay relative to control. The data set is classed as toxicity, cell-based. The following applies: read-out: Activity. A digest of the protocol:
(§1)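 3T3-L1 preadipocytes seeded at 1 × 10^3 cells/well and left 12 h, then exposed to alkaloids for 48 h. Viability by CCK-8, absorbance at 450 nm, relative to control. Lovastatin 5 μM included. Mean ± SD, n = 3.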

The nature of data set [3]: Cytotoxicity against mouse 3T3-L1 cells assessed as cell viability at 10 uM incubated for 48 hrs by CCK-8 assay relative to control. To be noted: read-out: Activity. The data set is classed as toxicity, cell-based. A digest of the protocol:
as §1
On the technique in general: Tetrazolium dyes change colour on reduction, which living cells bring about.

Data set [4] is described as follows: Cytotoxicity against mouse 3T3-L1 cells assessed as cell viability at 15 uM incubated for 48 hrs by CCK-8 assay relative to control. The data set is classed as toxicity, cell-based. To be noted: read-out: Activity. In outline:
as §1

The nature of data set [5]: Cytotoxicity against mouse 3T3-L1 cells assessed as cell viability at 20 uM incubated for 48 hrs by CCK-8 assay relative to control. The data set is classed as toxicity, cell-based. To be noted: read-out: Activity. In outline: as §1
A short description of data set [6]: Cytotoxicity against mouse 3T3-L1 cells assessed as cell viability at 25 uM incubated for 48 hrs by CCK-8 assay relative to control. To be noted: read-out: Activity. The data set is classed as toxicity, cell-based. In outline: as §1
Data set [7] can be described thus: Cytotoxicity against mouse 3T3-L1 cells transfected with Lenti-PPARgamma-Luc reporter assessed as cell viability at 0.1 uM incubated for 48 hrs by CCK-8 assay relative to control. The data set is classed as toxicity, cell-based. The following applies: read-out: Activity. In outline:
(§2)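 3T3-L1-Lenti-PPARγ-Luc reporter cells (lentivirus-transduced) exposed to alkaloids at a range of concentrations. Viability by CCK-8, absorbance at 450 nm, relative to control, used to set maximum noncytotoxic concentrations. Triplicate.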

Data set [8] in a line: Cytotoxicity against mouse 3T3-L1 cells transfected with Lenti-PPARgamma-Luc reporter assessed as cell viability at 1 uM incubated for 48 hrs by CCK-8 assay relative to control. The data set is classed as toxicity, cell-based. The following applies: read-out: Activity. A digest of the protocol:
as §2

Data set [9] is described as follows: Cytotoxicity against mouse 3T3-L1 cells transfected with Lenti-PPARgamma-Luc reporter assessed as cell viability at 5 uM incubated for 48 hrs by CCK-8 assay relative to control. To be noted: read-out: Activity. The class given is toxicity, cell-based. A digest of the protocol: as §2
A short description of data set [10]: Cytotoxicity against mouse 3T3-L1 cells transfected with Lenti-PPARgamma-Luc reporter assessed as cell viability at 10 uM incubated for 48 hrs by CCK-8 assay relative to control. The class given is toxicity, cell-based. The following applies: read-out: Activity. A digest of the protocol:
as §2

Data set [11] in a line: Cytotoxicity against mouse 3T3-L1 cells transfected with Lenti-PPARgamma-Luc reporter assessed as cell viability at 15 uM incubated for 48 hrs by CCK-8 assay relative to control. The following applies: read-out: Activity. The data set is classed as toxicity, cell-based. A digest of the protocol:
as §2

A short description of data set [12]: Cytotoxicity against mouse 3T3-L1 cells transfected with Lenti-PPARgamma-Luc reporter assessed as cell viability at 20 uM incubated for 48 hrs by CCK-8 assay relative to control. The data set is classed as toxicity, cell-based. The following applies: read-out: Activity. In outline:
as §2

Data set [13] in a line: Cytotoxicity against mouse 3T3-L1 cells transfected with Lenti-PPARgamma-Luc reporter assessed as cell viability at 25 uM incubated for 48 hrs by CCK-8 assay relative to control. The following applies: read-out: Activity. The data set is classed as toxicity, cell-based. In outline:
as §2

Data set [14] can be described thus: Cytotoxicity against mouse 3T3-L1 cells transfected with Lenti-PPARgamma-Luc reporter assessed as cell viability at 30 uM incubated for 48 hrs by CCK-8 assay relative to control. The data set is classed as toxicity, cell-based. To be noted: read-out: Activity. A digest of the protocol: as §2
Data set [15] relates to 3T3-L1. Briefly: Anti-adipogenic activity in mouse 3T3-L1 cells transfected with Lenti-PPARgamma-Luc reporter assessed as inhibition of PPARgamma expression by luminescence based microplate reader analysis. The data set is classed as functional, cell-based.
The subject of data set [16] is 3T3-L1. In words: Inhibition of adipogenesis in mouse 3T3-L1 cells assessed as downregulation of PPARgamma relative protein level […] by Western blot analysis. The class given is functional, cell-based. In outline: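 Differentiated 3T3-L1 adipocytes treated with alkaloids at several doses. Lysed in RIPA with PMSF on ice for 30 min. Proteins transferred to PVDF and blocked with 5% skim milk for 2 h at 25 °C. Primary antibody 2 h, HRP secondary 1 h. PPARγ protein level expressed relative to control. n = 3.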
On the technique in general: Immunoblotting shows a protein as a band on a membrane.

The nature of data set [17]: Cytotoxicity against mouse 3T3-L1 cells assessed as cell viability at 1 uM incubated for 48 hrs by CCK-8 assay relative to control. The data set is classed as toxicity, cell-based. To be noted: read-out: Activity. In outline: as §1
The nature of data set [18]: Cytotoxicity against mouse 3T3-L1 cells assessed as cell viability at 3 uM incubated for 48 hrs by CCK-8 assay relative to control. The following applies: read-out: Activity. The data set is classed as toxicity, cell-based. In outline:
as §1

A short description of data set [19]: Cytotoxicity against mouse 3T3-L1 cells assessed as cell viability at 7.5 uM incubated for 48 hrs by CCK-8 assay relative to control. The data set is classed as toxicity, cell-based. To be noted: read-out: Activity. In outline: as §1
A short description of data set [20]: Cytotoxicity against mouse 3T3-L1 cells transfected with Lenti-PPARgamma-Luc reporter assessed as cell viability at 7.5 uM incubated for 48 hrs by CCK-8 assay relative to control. To be noted: read-out: Activity. The data set is classed as toxicity, cell-based. In outline: as §2
Data set [21] in a line: Cytotoxicity against mouse 3T3-L1 cells transfected with Lenti-PPARgamma-Luc reporter assessed as cell viability at 2 uM incubated for 48 hrs by CCK-8 assay relative to control. The data set is classed as toxicity, cell-based. The following applies: read-out: Activity. In outline:
as §2

Data set [22] can be described thus: Cytotoxicity against mouse 3T3-L1 cells transfected with Lenti-PPARgamma-Luc reporter assessed as cell viability at 3 uM incubated for 48 hrs by CCK-8 assay relative to control. The data set is classed as toxicity, cell-based. The following applies: read-out: Activity. In outline:
as §2

Data set [23] can be described thus: Cytotoxicity against mouse 3T3-L1 cells transfected with Lenti-PPARgamma-Luc reporter assessed as cell viability at 4 uM incubated for 48 hrs by CCK-8 assay relative to control. The data set is classed as toxicity, cell-based. The following applies: read-out: Activity. In outline:
as §2

Data set [24] in a line: Cytotoxicity against mouse 3T3-L1 cells assessed as cell viability at 50 uM incubated for 48 hrs by CCK-8 assay relative to control. The class given is toxicity, cell-based. The following applies: read-out: Activity. A digest of the protocol:
as §1

Data set [25] can be described thus: Cytotoxicity against mouse 3T3-L1 cells assessed as cell viability at 100 uM incubated for 48 hrs by CCK-8 assay relative to control. The class given is toxicity, cell-based. The following applies: read-out: Activity. In outline: as §1

With `COc1cc2c(cc1O)[C@@H](Cc1ccc(O)c(Oc3cc4c(cc3OC)CCN(C)[C@@H]4Cc3ccc(O)cc3)c1)N(C)CC2`, the Activity result in [1] and in data set [15] was “Dose-Dependent Effect” throughout. Also, the viability at 48 h, 5 µM in data set [2] and in [9] was over 80% throughout. In addition, the viability at 48 h, 10 µM in data set [3] and in [10] was over 80% each time. Moreover, the viability at 48 h, 15 µM in data set [4] and in data set [11] was over 80% throughout. The viability at 48 h, 20 µM in data set [5] and in data set [12] was over 80% each time. In addition, the viability at 48 h, 25 µM in data set [6] and in [13] was under 80% in each case. Also, the viability at 48 h, 0.1 µM in data set [7] was over 80%. For the same molecule, the viability at 48 h, 1 µM in data set [8] is over 80%. Also, in [14], the viability at 48 h, 30 µM is under 80%. Besides, the inhibition entry in data set [16] is “Active”.

A word on the IC50: it is the concentration that inhibits the measured activity by half. `C=C(c1ccc(O)c(Oc2cc3c(cc2OC)CCN(C)[C@@H]3Cc2ccc(OC)cc2)c1)[C@H]1c2cc(OC)c(OC)cc2CCN1C`: the Activity entry in data set [1] and in data set [15] was “Dose-Dependent Effect” throughout. In addition, the viability at 48 h, 5 µM in data set [2] and in data set [9] was over 80% in each case. Moreover, the viability at 48 h, 10 µM in data set [3] and in [10] was under 80% in each case. The viability at 48 h, 1 µM in data set [17] and in data set [8] was over 80% each time. For the same molecule, the viability at 48 h, 3 µM in data set [18] and in [22] was over 80% in each case. The viability at 48 h, 7.5 µM in data set [19] and in [20] was under 80% in each case. The viability at 48 h, 0.1 µM in data set [7] is over 80%. Moreover, the viability at 48 h, 2 µM in [21] is over 80%. The viability at 48 h, 4 µM in [23] is over 80%. Further, the IC50 in data set [15] was found to be 4.6 µM. In data set [16], the inhibition entry was “Active”.

Take `COc1cc2c(cc1OC)[C@@H](Cc1ccc(O)c(Oc3cc4c(cc3OC)CCN(C)[C@@H]4Cc3ccc(O)cc3)c1)N(C)CC2`: the Activity result in [1] and in data set [15] was “Dose-Dependent Effect” throughout. In addition, the viability at 48 h, 5 µM in data set [2] and in data set [9] was over 80% in each case. For the same molecule, the viability at 48 h, 10 µM in [3] and in data set [10] was over 80% in each case. For the same molecule, the viability at 48 h, 15 µM in data set [4] and in [11] was over 80% throughout. For the same molecule, the viability at 48 h, 20 µM in data set [5] was over 80%; in [12], under 80%. The viability at 48 h, 25 µM in data set [6] and in data set [13] was under 80% in each case. Further, the viability at 48 h, 0.1 µM in data set [7] was over 80%. The viability at 48 h, 1 µM in [8] was over 80%. Besides, the viability at 48 h, 30 µM in data set [14] was under 80%. Besides, the inhibition result in data set [16] is “Active”.

For `COc1ccc(C[C@@H]2c3cc(Oc4cc(C[C@H]5c6cc(OC)c(OC)cc6CCN5C)ccc4O)c(OC)cc3CCN2C)cc1`, the Activity entry in data set [1] and in data set [15] was “Dose-Dependent Effect” in each case. For the same molecule, the viability at 48 h, 5 µM in data set [2] and in data set [9] was over 80% each time. Besides, the viability at 48 h, 10 µM in [3] and in data set [10] was under 80% each time. For the same molecule, the viability at 48 h, 15 µM in data set [4] is over 80%. The viability at 48 h, 1 µM in [17] and in [8] was over 80% throughout. Further, the viability at 48 h, 3 µM in data set [18] and in data set [22] was over 80% each time. The viability at 48 h, 7.5 µM in data set [19] and in [20] was under 80% in each case. Also, the viability at 48 h, 0.1 µM in data set [7] was over 80%. In addition, the viability at 48 h, 2 µM in data set [21] is over 80%. For the same molecule, the viability at 48 h, 4 µM in data set [23] was over 80%. Besides, in [15], the concentration for half-maximal inhibition (IC50) was determined as 4.5 µM. Moreover, in [16], the inhibition result was “Active”.

For the molecule `COc1cc2c(cc1O)C(Cc1ccc(O)c(-c3c(O)c(OC)cc4c3C(Cc3ccc(O)cc3)N(C)CC4)c1)N(C)CC2` (configuration not stated), the viability at 48 h, 5 µM in data set [2] is over 80%. Also, the viability at 48 h, 10 µM in [3] was over 80%. Moreover, the viability at 48 h, 25 µM in data set [6] is over 80%. Moreover, the viability at 48 h, 50 µM in data set [24] was over 80%. For the same molecule, the viability at 48 h, 100 µM in [25] was over 80%.
